Results: ChEMBL document CHEMBL2163310, “Critical effect of peptide cyclization on the potency of peptide inhibitors against Dengue virus NS2B-NS3 protease” (J Med Chem, 2012)
The source made the active and inactive calls. The calls are words filed in the database; no cut-off is given here. Positions of bridges follow the written chain, without caps; N, C: chain ends. Residues, ends and D or L forms follow the SMILES beside them.

Legend:
[1] = Inhibition of Dengue Virus 2 NS2B-NS3 protease using Benzoyl-Nle-Lys-Arg-Arg-AMC as substrate incubated for 3 mins prior to substrate addition by fluorimetric analysis; parameters: species or system dengue virus type 2
Procedure, shortened: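 Ki by Dixon plot (1/v vs inhibitor) at 33 and 66 μM substrate. Fluorescence ex 356/em 438 nm; triplicate means.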

[2] = Chemical stability after 30 mins in presence of trypsin; format: physicochemical; settings: isolated protein, 0.5 h
Procedure, shortened: (§1)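 Peptide incubated with trypsin in 0.05 M Tris-HCl pH 7.8, 20 mM CaCl2 at 37 °C, or with cathepsin S in 50 mM NaAc pH 4.5, 25 mM NaCl, 5 mM DTT at room temperature. Digests analysed on HPLC C18 analytical column for remaining intact peptide.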

[3] = Drug degradation assessed as compound activity lost at 3.3 uM measured every 30 mins of 2.5 hrs in presence of Dengue Virus 2 NS2B-NS3 protease; format: physicochemical; settings: Dengue virus 2, Dengue virus 2 NS2B-NS3 protease; read-out: Drug degradation
[4] = Drug degradation assessed as compound activity lost at 6.7 uM measured every 30 mins of 2.5 hrs in presence of Dengue Virus 2 NS2B-NS3 protease; format: physicochemical; settings: Dengue virus 2, Dengue virus 2 NS2B-NS3 protease; read-out: Drug degradation
[5] = Inhibition of trypsin using N-benzoyl-DL-arginine-p-nitroanilide as substrate by […] analysis
[6] = Chemical stability assessed as compound remaining after 4 hrs in presence of cathepsin S; format: physicochemical; procedure, shortened: as §1
[7] = Chemical stability assessed as compound remaining after 4 hrs in presence of trypsin; format: physicochemical; settings: read-out: Stability; procedure, shortened: as §1
[8] = Chemical stability at 16. 7 uM measured every 30 mins of 2.5 hrs in presence of Dengue Virus 2 NS2B-NS3 protease; format: physicochemical
[9] = tested on: dengue virus type 2; assay: Inhibition of Dengue Virus 2 NS2B-NS3 protease using Benzoyl-Nle-Lys-Arg-Arg-AMC as substrate at 167 uM incubated for 3 mins prior to substrate addition by fluorimetric analysis
Procedure, shortened: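 Enzyme preincubated with inhibitor for 3 min at 37 °C before adding Bz-Nle-Lys-Arg-Arg-AMC substrate. Residual activity read by fluorescence, excitation 356 nm, emission 438 nm. Triplicate measurements averaged.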

## H-CAGKRKSG-OH
[1]
  Ki: 42 µM
[2]
  Stability: Stable

## CC(C)C[C@@H]1NC(=O)[C@H](CCCCN)NC(=O)CNC(=O)CNC(=O)[C@@H](N)CSSC[C@@H](C(=O)O)NC1=O (H-CGGKLC-OH; disulfide 1-6)
[1]
  Ki: 15.1 µM

## N=C(N)NCCC[C@@H]1NC(=O)C(CCCCN)NC(=O)CNC(=O)[C@@H](N)CSSC[C@@H](C(=O)O)NC(=O)[C@H](CO)NC(=O)[C@H](CCCCN)NC1=O (single isomer, unassigned)
[3]
  metabolised at 2.5 h, 3.3 µM: 50%
[4]
  metabolised at 2.5 h, 6.7 µM: 50%
[1]
  Ki: 1.4 µM
[5]
  Ki: > 100 µM

## N=C(N)NCCC[C@@H]1NC(=O)C(CCCCN)NC(=O)CNC(=O)[C@@H](N)CSSC[C@@H](C(=O)O)NC(=O)[C@H](CCCNC(=N)N)NC1=O (single isomer, unassigned)
[1]
  Ki: 3.5 µM

## C[C@@H]1NC(=O)[C@@H](CS)NC(=O)CNC(=O)[C@H](CO)NC(=O)[C@H](CCCCN)NC(=O)[C@H](CCCNC(=N)N)NC(=O)C(CCCCN)NC(=O)CNC1=O (single isomer, unassigned)
[3]
  metabolised at 2.5 h, 3.3 µM: 25%
[6]
  Stability: Stable
[7]
  remaining at 4 h: 50%
[1]
  Ki: 2.2 µM
[5]
  Ki: > 100 µM

## CC(C)C[C@@H]1NC(=O)[C@H](CCCCN)NC(=O)[C@H](CCCNC(=N)N)NC(=O)C(CCCCN)NC(=O)CNC(=O)[C@@H](N)CSSC[C@@H](C(=O)O)NC1=O (single isomer, unassigned)
[3]
  metabolised at 2.5 h, 3.3 µM: 50%
[4]
  metabolised at 2.5 h, 6.7 µM: 50%
[1]
  Ki: 2.5 µM

## N=C(N)NCCC[C@@H]1NC(=O)[C@H](CCCCN)NC(=O)[C@H](Cc2ccc(O)cc2)NC(=O)CNC(=O)[C@@H](N)CSSC[C@@H](C(=O)O)NC1=O (H-CGYKRC-OH; disulfide 1-6)
[1]
  Ki: 5 µM

## NCCCC[C@@H]1NC(=O)[C@H](Cc2ccc(O)cc2)NC(=O)CNC(=O)[C@@H](N)CSSC[C@@H](C(=O)O)NC(=O)CNC1=O (H-CGYKGC-OH; disulfide 1-6)
[1]
  Ki: 12 µM

## C[C@@H]1NC(=O)CNC(=O)[C@H](CO)NC(=O)[C@H](CCCCN)NC(=O)[C@H](CCCNC(=N)N)NC(=O)C(CCCCN)NC(=O)CNC1=O (single isomer, unassigned)
[8]
  Stability: Stable
[1]
  Ki: 11.3 µM

## CC(C)C[C@@H]1NC(=O)[C@H](CCCCN)NC(=O)[C@H](Cc2ccc(O)cc2)NC(=O)CNC(=O)[C@@H]2CSSC[C@H](NC1=O)C(=O)N[C@@H](Cc1cnc[nH]1)C(=O)N1C[C@H](O)C[C@H]1C(=O)N[C@H](C(=O)O)CSSC[C@H](NC(=O)[C@@H](NC(=O)CNC(=O)[C@@H](N)CC(N)=O)C(C)C)C(=O)N2
[1]
  Ki: 9 µM

## CC(C)C[C@@H]1NC(=O)[C@H](CCCCN)NC(=O)C(Cc2ccc(O)cc2)NC(=O)CNC(=O)[C@@H](N)CSSC[C@@H](C(=O)O)NC1=O (single isomer, unassigned)
[1]
  Ki: 12.5 µM
[9]
  inhibition: inactive
[5]
  Ki: > 100 µM

## CC(C)C[C@@H]1NC(=O)CNC(=O)[C@H](Cc2ccc(O)cc2)NC(=O)CNC(=O)[C@@H](N)CSSC[C@@H](C(=O)O)NC1=O (H-CGYGLC-OH; disulfide 1-6)
[1]
  Ki: > 100 µM
